In ChEMBL document CHEMBL1157391, “Apratoxin E, a cytotoxic peptolide from a guamanian collection of the marine cyanobacterium Lyngbya bouillonii” (J Nat Prod, 2008):
*1 amine or outer side, *2 acyl side, *3 side chain or, on linkers, in order; H or OH if unused. Where a SMILES comes first, the peptide text is derived from it. Bridges are numbered along the chain shown (N, C = ends). Roman numbers before positions name the chains, in order. [ ]: non-standard residue; d: D form. Actinocin(1to9) = Cc1c2oc3c(C)ccc(C(=O)[*:2])c3nc-2c(C(=O)[*:1])c(N)c1=O; NMeV = CN[C@H](C(=O)O)C(C)C; Sar = CNCC(=O)O

Tests used:
Format in all cases: functional, cell-based
HT-29 = test: Antiproliferative activity against human HT29 cells after 48 hrs by MTT assay; conditions: HT-29, 48 h
How it was run: (§1)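 Cells grown in high-glucose DMEM with 10% FBS at 37 °C under humidified 5% CO2. Seeded in 96-well plates at 10 000 (HT29), 3000 (HeLa) or 5000 (U2OS) cells per well. Treated 24 h later with a concentration series; solvent controls were 1% EtOH or 1% DMSO. Viability read by MTT after 48 h incubation.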

HeLa = test: Antiproliferative activity against human HeLa cells after 48 hrs by MTT assay; how it was run: as §1
U2OS = test: Antiproliferative activity against human U2OS cells after 48 hrs by MTT assay; how it was run: as §1

Row | Structure (SMILES) | IC50 (HT-29) [nM] | IC50 (HeLa) [nM] | IC50 (U2OS) [nM]
1 | Cc1c2oc3c(C)ccc(C(=O)N[C@@H]4C(=O)N[C@H](C(C)C)C(=O)N5CCC[C@H]5C(=O)N(C)CC(=O)N(C)[C@@H](C(C)C)C(=O)O[C@@H]4C)c3nc-2c(C(=O)N[C@@H]2C(=O)N[C@H](C(C)C)C(=O)N3CCC[C@H]3C(=O)N(C)CC(=O)N(C)[C@@H](C(C)C)C(=O)O[C@@H]2C)c(N)c1=O [DACTINOMYCIN] (I: T[dV]P[Sar][NMeV] / II: T[dV]P[Sar][NMeV]; ester I:1-I:C, II:1-II:C; linker I:N-II:N via Actinocin(1to9)) | 2.9 | 0.4 | 3.2
2 | CC[C@H](C)[C@H]1C(=O)N2CCC[C@H]2C(=O)O[C@H](C(C)(C)C)C[C@@H](C)C/C=C/C2=N[C@@H](CCC(=O)N[C@@H](Cc3ccc(OC)cc3)C(=O)N(C)[C@@H](C)C(=O)N1C)CS2 [APRATOXIN E] | 21 | 72 | 59
3 | CC[C@H](C)[C@H]1C(=O)N2CCC[C@H]2C(=O)O[C@H](C(C)(C)C)C[C@@H](C)C[C@H](O)[C@H](C)C2=N[C@@H](/C=C(\C)C(=O)N[C@@H](Cc3ccc(OC)cc3)C(=O)N(C)[C@@H](C)C(=O)N1C)CS2 [APRATOXIN A] | 1.4 | 10 | 10
4 | CC(=O)O[C@H]1C(=O)[C@@]2(C)[C@H]([C@H](OC(=O)c3ccccc3)[C@]3(O)C[C@H](OC(=O)[C@H](O)[C@@H](NC(=O)c4ccccc4)c4ccccc4)C(C)=C1C3(C)C)[C@]1(OC(C)=O)CO[C@@H]1C[C@@H]2O [PACLITAXEL] | 1.9 | 1.5 | 24
5 | CC[C@H](C)[C@H]1C(=O)N2CCC[C@H]2C(=O)O[C@H](C(C)(C)C)C[C@@H](C)C/C=C(\C)C2=N[C@@H](/C=C(\C)C(=O)N[C@@H](Cc3ccc(OC)cc3)C(=O)N(C)[C@@H](C)C(=O)N1C)CS2 [E-DEHYDROAPRATOXIN A] | 41 | 121 | 160
